# Exocytosis inh = blocks lytic granule exocytosis; TALL-104 LAMP-1 surface exposure, flow cytometry; cells stimulated with thapsigargin and PMA; inhibition, % at 10 µM; actives 0.66% (n = 360,000);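 active means inhibition above about 55%, limit read from the data; inconclusive means no clear call, values can overlap the other calls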
# Myeloid diff MLP = promotes myeloid progenitor differentiation | ER-HoxA9 myeloid progenitors, lysozyme-GFP differentiation, flow cytometry | calls only at 10 µM | actives 1% (n = 360,000);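 active means normalized GFP-positive differentiation at or above the plate's own cutoff, the solvent-only control mean plus 3 SD; inconclusive means no clear call, values can overlap the other calls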;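 further: cells exposed to compound for four days before flow analysis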
# HNF4A DNA FP = change in binding of human HNF4 alpha to DNA. HNF4a-FITC DNA binding, fluorescence polarization, 1 h. actives 0.3% (n = 360,000). activity change, % at 10 µM. P41235. AID 1224865; in the data active means activity change above about 30%, passing the limit was not always enough
# CSN deneddyl inh = CSN deneddylation inhibition | Purified CSN, SCF-Nedd8-OG deneddylation, fluorescence polarization | actives 0.38% (n = 360,000) | inhibition, % at 12.5 µM | Q92905;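 active means pattern-corrected inhibition above about 35%, with an unprinted fluorescence ratio check between 0.5 and 1.5, limit read from the data, passing the limit was not always enough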;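 further: 0% = enzyme with substrate and 100% = substrate without enzyme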
# Target sequence (Q92905 whole entry, looked up, one chain of several): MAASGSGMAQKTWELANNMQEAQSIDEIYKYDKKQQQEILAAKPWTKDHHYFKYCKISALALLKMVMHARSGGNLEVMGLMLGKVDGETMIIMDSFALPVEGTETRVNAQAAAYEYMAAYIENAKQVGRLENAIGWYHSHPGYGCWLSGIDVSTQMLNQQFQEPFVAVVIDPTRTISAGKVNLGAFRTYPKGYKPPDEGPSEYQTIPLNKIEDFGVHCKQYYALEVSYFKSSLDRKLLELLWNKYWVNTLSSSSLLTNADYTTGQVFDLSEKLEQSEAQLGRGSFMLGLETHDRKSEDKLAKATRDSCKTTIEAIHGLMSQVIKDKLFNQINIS
#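 Assay system: purified human Csn5 enzyme expressed in HEK293T cells; measure: % inhibition; also added: SCFSkp2-Nedd8OG substrate at 10 nM final; technique: fluorescence polarization; times: reaction 90 min, room temperature; medium: Tris buffer pH 7.5, NaCl, DTT, Tween-20, trehalose, ovalbumin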
# Exocytosis CP01 = lytic granule exocytosis inhibition. shares compounds with Exocytosis inh. TALL-104 cells, LAMP-1 externalization, flow cytometry; stimulated with PMA plus thapsigargin. inhibition, % at 10 µM. actives 11% (n = 1,500); in the data active means inhibition above about 60%;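 further: 0% = stimulated vehicle wells and 100% = unstimulated wells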
# * hit, by the source's call; i = inactive; ? = inconclusive; · = no result given; + = active, no number. Shown are actives, neighbours in structure and some others; about 2.2% of the full set was active somewhere.
SMILES,Exocytosis inh,Myeloid diff MLP,HNF4A DNA FP,CSN deneddyl inh,Exocytosis CP01
CCOc1ccc(N(CC(=O)NCCSc2ccccn2)S(=O)(=O)c2ccc(Cl)cc2)cc1,57*,i,-1,8,-5
NC(=O)c1nsc(C(=O)N(Cc2ccco2)C(C(=O)NCc2ccc(F)cc2)c2ccc(O)cc2)c1N (centres undefined),32,i,0,1,·
CCC(c1nc2ccccc2[nH]1)N(C(=O)C1=NNC(=O)CC1)c1ccccc1 (centres undefined),-5,i,-4,2,·
CCOC(=O)Cc1csc(NC(=O)c2ccc(C)cc2)n1,-2,i,-5,3,·
COc1ccc(CC(=O)OCC(=O)c2c[nH]c3ccccc23)cc1,-1,i,6,-3,·
Cc1cc(C)nc(NC(=NCCc2c[nH]c3ccccc23)NC(=O)C(C)(C)C)n1,83*,i,-1,-2,-3
COCc1cccc(C2=CC(=O)C[C@H](c3ccc(F)cc3)C2)c1,0,i,0,-2,·
Cc1ccc(-c2nc3c4ccccc4ccn3c2CC2CCCCC2)cc1,-4,i,18,3,·
COc1ccc(C2C(C#N)=C(N)Oc3c2oc(CO)cc3=O)cc1 (centres undefined),-4,i,0,0,·
CCC(C(=O)n1cccc1C#N)c1ccccc1C (centres undefined),70*,i,4,0,-5
O=C(C1=C(c2ccccc2)C(=O)c2ccccc2C1=O)c1ccccc1,42,i,3,1,·
COc1ccc(CC(=O)NCC2CCCN(Cc3ccc(F)c(OC)c3)C2)cc1 (centres undefined),59*,i,-1,0,-14
Cc1ccc2c(cnn2C(=O)CCCC(=O)NC(C)c2ccccc2)c1 (centres undefined),4,i,2,1,·
O=C(c1cc(S(=O)(=O)N2CCOCC2)c(Cl)cc1Cl)N1CCN(S(=O)(=O)c2cccc(F)c2)CC1,56*,i,3,3,-5
COc1ccc(C(=O)CSc2cc(C)nc(SCC(=O)c3ccc(C)cc3)n2)cc1,56*,i,2,-3,-12
COc1ccccc1N(CC(=O)Nc1cccc(C(F)(F)F)c1)S(C)(=O)=O,80*,i,1,2,-10
O=C1Nc2ccccc2N(O)N1c1ccc(Cl)cc1,-2,i,-6,-1,·
O=C1ON=C(c2ccccc2)/C1=C/c1ccc(-c2ccccc2[N+](=O)[O-])o1,70*,i,-5,6,99*
COc1ccccc1CNc1nc(NCCOc2ccccc2)c2sccc2n1,56*,i,4,2,45
COc1ccc(N(CC(=O)NCCOc2ccccc2)S(=O)(=O)c2ccc(C)cc2)cc1,78*,i,0,3,-12
CCCCNC(=O)c1cc2c(=O)n(CC)c3ccccc3c2s1,60*,i,0,2,-11
CCOc1cccc(/C=N/Nc2ccc(S(=O)(=O)N(CC)CC)cn2)c1O,-4,?,-7,7,·
Cc1ccccc1C(=O)N1CCC(C(=O)Nc2ccccc2N2CCCC2)CC1,4,i,3,-5,·
CC1=C(C)CS(=O)N(S(=O)(=O)c2ccc(Cl)cc2)C1 (centres undefined),64*,·,4,-1,94*
COc1ccc(N(CC(=O)Nc2ccc(OC)c(OC)c2)S(=O)(=O)c2ccccc2)cc1Cl,32,i,-3,9,·
SMILES,Exocytosis inh,Myeloid diff MLP,HNF4A DNA FP,CSN deneddyl inh,Exocytosis CP01
Cc1ccc(C)c(N2CCN(CCCNC(=O)Cn3c(=O)c4cccn4c4cccnc43)CC2)c1,75*,i,3,-2,-12
O=C(Cc1ccccc1Cl)Nc1cc(S(=O)(=O)N2CCOCC2)ccc1N1CCOCC1,-4,i,-1,0,·
CCN(CC)C(=O)[C@H]1C[C@H](CC(=O)NCCc2ccccn2)C(=O)N2CCc3c([nH]c4ccc(Cl)cc34)[C@]12C,-3,i,-5,4,·
Cc1ccccc1CN(C)C(C)C(=O)NCc1ccccc1 (centres undefined),-6,i,-4,0,·
NC(=O)SCC(=O)Nc1ccc(Cl)cc1,78*,i,0,-1,-6
CSc1ccc(CN2CCCC(N3CCN(c4ccccc4)CC3)C2)cc1 (centres undefined),67*,i,-3,1,-13
COc1ccccc1N(CC(=O)NCCc1ccccc1)C(=O)CCC(=O)Nc1cc(C)ccn1,62*,i,3,0,-14
Nn1c(SCC(=O)NNC(=O)c2ccccc2)nnc1-c1ccccc1F,-1,i,-1,-6,·
COc1ccccc1-n1c2nc3ccccc3nc2c2c(=O)n(-c3cc(C)cc(C)c3)cnc21,4,i,6,-2,·

# Compound activity deposited in PubChem by several laboratories.
